Results as given in ChEMBL document CHEMBL1138555, “N-acylated and N,N'-diacylated imidazolidine-2-thione derivatives and N,N'-diacylated tetrahydropyrimidine-2(1H)-thione analogues: synthesis and antiproliferative activity” (Eur J Med Chem, 2009).
Activity calls are given as the source filed them. The rule behind the calls is not given here.

Columns and labels:
[1] = system: Human immunodeficiency virus 1; test: Antiviral activity against HIV1 in human MT4 cells assessed as prevention of virus-induced cytopathogenicity; format: functional, organism-based
Outline: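 MT-4 cells, 1 × 10⁴ per well, with serial compound dilutions from a 100 mM DMSO stock. Infected with HIV-1 at 100 CCID50. Four-day incubation at 37 °C, then viable cells measured by MTT. Read-out is inhibition of virus-induced cytopathogenicity, assessed at non-cytotoxic concentrations.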

[2] = system: U-251; test: Growth inhibition of human U251 cells after 48 hrs by sulforhodamine B assay; format: functional; details: U-251, 48 h
Outline: (§1)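 NCI in vitro panel screen. Compounds tested at five 10-fold dilutions, 10^-4 to 10^-8 M. Cells in 96-well plates were exposed for the last 48 h of a 72 h incubation. Viability/growth was read by sulforhodamine B protein assay. GI50 is the concentration giving 50% growth inhibition. Values beyond the tested range are reported as greater or less than the maximum or minimum concentration.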

[3] = system: M14; test: Growth inhibition of human M14 cells after 48 hrs by sulforhodamine B assay; format: functional; details: M14, 48 h
Outline: (§2)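 NCI screen panel. Five 10-fold concentrations from 10^-4 to 10^-8 M. Exposure for the last 48 h of a 72 h incubation. Growth estimated by sulforhodamine B protein assay. GI50 is the concentration giving 50% growth inhibition. Where that level was not reached or was exceeded, the value is given as above or below the highest or lowest concentration tested.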

[4] = system: MDA-MB-231; test: Growth inhibition of human MDA-MB-231 cells after 48 hrs by sulforhodamine B assay; format: functional; details: MDA-MB-231, 48 h; outline: as §2
[5] = Growth inhibition of human […] cells after 48 hrs by sulforhodamine B assay; format: functional; outline: as §2
[6] = system: EKVX; test: Growth inhibition of human EKVX cells after 48 hrs by sulforhodamine B assay; format: functional; outline: as §2
[7] = system: HOP-92; test: Growth inhibition of human HOP92 cells after 48 hrs by sulforhodamine B assay; format: functional; details: HOP-92, 48 h; outline: as §2
[8] = system: MCF7; test: Growth inhibition of human MCF7 cells after 48 hrs by sulforhodamine B assay; format: functional; details: MCF7, 48 h; outline: as §2
[9] = system: HCT-116; test: Growth inhibition of human HCT116 cells after 48 hrs by sulforhodamine B assay; format: functional; details: HCT-116, 48 h; outline: as §2
[10] = system: SK-MEL-5; test: Growth inhibition of human SK-MEL-5 cells after 48 hrs by sulforhodamine B assay; format: functional; details: SK-MEL-5, 48 h; outline: as §2
[11] = system: 786-0; test: Growth inhibition of human 786-0 cells after 48 hrs by sulforhodamine B assay; format: functional; details: 786-0, 48 h; outline: as §2
[12] = system: NCI-H322M; test: Growth inhibition of human NCI-H322M cells after 48 hrs by sulforhodamine B assay; format: functional; outline: as §2
[13] = system: SK-OV-3; test: Growth inhibition of human SKOV3 cells after 48 hrs by sulforhodamine B assay; format: functional; details: SK-OV-3, 48 h; outline: as §2
[14] = system: SK-MEL-28; test: Growth inhibition of human SK-MEL-28 cells after 48 hrs by sulforhodamine B assay; format: functional; details: SK-MEL-28, 48 h; outline: as §2
[15] = system: DU-145; test: Growth inhibition of human DU145 cells after 48 hrs by sulforhodamine B assay; format: functional; details: DU-145, 48 h; outline: as §2
[16] = system: BT-549; test: Growth inhibition of human BT549 cells after 48 hrs by sulforhodamine B assay; format: functional; details: BT-549, 48 h; outline: as §2
[17] = system: SF-268; test: Growth inhibition of human SF268 cells after 48 hrs by sulforhodamine B assay; format: functional; details: SF-268, 48 h; outline: as §2
[18] = system: K562; test: Growth inhibition of human K562 cells after 48 hrs by sulforhodamine B assay; format: functional; details: K562, 48 h; outline: as §2
[19] = system: UO-31; test: Growth inhibition of human UO31 cells after 48 hrs by sulforhodamine B assay; format: functional; details: UO-31, 48 h; outline: as §1
[20] = system: SNB-75; test: Growth inhibition of human SNB75 cells after 48 hrs by sulforhodamine B assay; format: functional; details: SNB-75, 48 h; outline: as §1
[21] = system: T47D; test: Growth inhibition of human T47D cells after 48 hrs by sulforhodamine B assay; format: functional; outline: as §1
[22] = system: SN12C; test: Growth inhibition of human SN12C cells after 48 hrs by sulforhodamine B assay; format: functional; outline: as §1
[23] = system: OVCAR-3; test: Growth inhibition of human OVCAR-3 cells after 48 hrs by sulforhodamine B assay; format: functional; details: OVCAR-3, 48 h; outline: as §2
[24] = system: SR; test: Growth inhibition of human SR cells after 48 hrs by sulforhodamine B assay; format: functional; outline: as §1
[25] = system: SF-539; test: Growth inhibition of human SF539 cells after 48 hrs by sulforhodamine B assay; format: functional; details: SF-539, 48 h; outline: as §2
[26] = system: LOX IMVI; test: Growth inhibition of human LOXIMVI cells after 48 hrs by sulforhodamine B assay; format: functional; outline: as §2
[27] = system: HT-29; test: Growth inhibition of human HT-29 cells after 48 hrs by sulforhodamine B assay; format: functional; details: HT-29, 48 h; outline: as §2
[28] = system: OVCAR-4; test: Growth inhibition of human OVCAR4 cells after 48 hrs by sulforhodamine B assay; format: functional; details: OVCAR-4, 48 h; outline: as §2
[29] = system: COLO 205; test: Growth inhibition of human COLO205 cells after 48 hrs by sulforhodamine B assay; format: functional; details: COLO 205, 48 h; outline: as §2
[30] = system: HOP-62; test: Growth inhibition of human HOP62 cells after 48 hrs by sulforhodamine B assay; format: functional; details: HOP-62, 48 h; outline: as §2
[31] = system: HL-60(TB); test: Growth inhibition of human HL-60(TB) cells after 48 hrs by sulforhodamine B assay; format: functional; details: HL-60, 48 h
Outline: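 NCI 60-cell-line screen protocol: cells exposed to compound at five 10-fold dilutions from 10^-4 to 10^-8 M for the last 48 h of a 72 h incubation. Sulforhodamine B protein assay estimated viability/growth. GI50 (50% growth inhibition) derived; where not reached or exceeded, reported as greater or less than the highest or lowest concentration tested.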

[32] = system: IGROV-1; test: Growth inhibition of human IGROV1 cells after 48 hrs by sulforhodamine B assay; format: functional; details: IGROV-1, 48 h; outline: as §2
[33] = system: KM12; test: Growth inhibition of human KM12 cells after 48 hrs by sulforhodamine B assay; format: functional; details: KM12, 48 h; outline: as §2
[34] = system: UACC-62; test: Growth inhibition of human UACC62 cells after 48 hrs by sulforhodamine B assay; format: functional; details: UACC-62, 48 h; outline: as §1
[35] = system: Malme-3M; test: Growth inhibition of human MALME-3M cells after 48 hrs by sulforhodamine B assay; format: functional; outline: as §2
[36] = system: A549; test: Growth inhibition of human A549 cells after 48 hrs by sulforhodamine B assay; format: functional; details: A549, 48 h; outline: as §2
[37] = system: HCT-15; test: Growth inhibition of human HCT15 cells after 48 hrs by sulforhodamine B assay; format: functional; details: HCT-15, 48 h; outline: as §2
[38] = system: OVCAR-8; test: Growth inhibition of human OVCAR8 cells after 48 hrs by sulforhodamine B assay; format: functional; details: OVCAR-8, 48 h; outline: as §2
[39] = system: MT4; test: Antiproliferative activity against human MT4 cells assessed as reduction of growth by MTT assay; format: functional, cell-based
Outline: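 MT-4 lymphoblastoid T cells (ATCC) in RPMI 1640 with 10% FCS, penicillin/streptomycin, checked for mycoplasma. 1 × 10⁴ mock-infected cells per well with serial dilutions from a 100 mM DMSO stock. Incubated 4 days at 37 °C, viable cells counted by MTT. IC50 versus untreated controls by linear regression. Mean of three separate experiments.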

[40] = system: MOLT-4; test: Growth inhibition of human MOLT4 cells after 48 hrs by sulforhodamine B assay; format: functional; details: MOLT-4, 48 h; outline: as §2
[41] = system: CAKI-1; test: Growth inhibition of human Caki1 cells after 48 hrs by sulforhodamine B assay; format: functional; details: CAKI-1, 48 h; outline: as §2
[42] = system: NCI-H460; test: Growth inhibition of human NCI-H460 cells after 48 hrs by sulforhodamine B assay; format: functional; details: NCI-H460, 48 h; outline: as §2
[43] = system: ACHN; test: Growth inhibition of human ACHN cells after 48 hrs by sulforhodamine B assay; format: functional; outline: as §2
[44] = system: SNB-19; test: Growth inhibition of human SNB19 cells after 48 hrs by sulforhodamine B assay; format: functional; details: SNB-19, 48 h; outline: as §1
[45] = system: TK-10; test: Growth inhibition of human TK10 cells after 48 hrs by sulforhodamine B assay; format: functional; details: TK-10, 48 h; outline: as §1
[46] = system: PC-3; test: Growth inhibition of human PC3 cells after 48 hrs by sulforhodamine B assay; format: functional; details: PC-3, 48 h; outline: as §2
[47] = system: MDA-MB-435; test: Growth inhibition of human MDA-MB-435 cells after 48 hrs by sulforhodamine B assay; format: functional; details: MDA-MB-435, 48 h; outline: as §2
[48] = system: SW-620; test: Growth inhibition of human SW620 cells after 48 hrs by sulforhodamine B assay; format: functional; details: SW-620, 48 h; outline: as §1
[49] = system: SF-295; test: Growth inhibition of human SF295 cells after 48 hrs by sulforhodamine B assay; format: functional; details: SF-295, 48 h; outline: as §2

N#CC(C#N)=CN1CCNC1=S
Activity [1]: inactive

N#C/C(=C\N1CCNC1=S)C(=O)c1ccccc1
Activity [1]: inactive

COC(=O)/C(=C\N1CCNC1=S)C(C)=O
Activity [1]: inactive

COC(=O)/C(C#N)=C/N1CCNC1=S
Activity [1]: inactive

CC(=O)/C(=C/N1CCN(C(=O)c2ccco2)C1=S)C(=O)c1ccccc1
GI50 [2]: 13.4 µM | GI50 [3]: 6.3 µM | GI50 [4]: 9.5 µM | GI50 [5]: 3.8 µM | GI50 [6]: 7.9 µM | GI50 [7]: 11.1 µM | GI50 [8]: 1.3 µM | GI50 [9]: 6.4 µM | GI50 [10]: 8.1 µM | GI50 [11]: 11.2 µM | GI50 [12]: 27.9 µM | GI50 [13]: 17.5 µM | GI50 [14]: 28 µM | GI50 [15]: 11 µM | GI50 [16]: 5.6 µM | GI50 [17]: 10.7 µM | GI50 [18]: 6.7 µM | GI50 [19]: 8.8 µM | GI50 [20]: 10.9 µM | GI50 [21]: 4.3 µM | GI50 [22]: 7.7 µM | GI50 [23]: 17.2 µM | GI50 [24]: 2.7 µM | GI50 [25]: 1.1 µM | GI50 [26]: 8.9 µM | GI50 [27]: 16.9 µM | GI50 [28]: 20.1 µM | GI50 [29]: 16.5 µM | GI50 [30]: 11.7 µM | GI50 [31]: 8.2 µM | GI50 [32]: 10.9 µM | GI50 [33]: 8.4 µM | GI50 [34]: 7.3 µM | GI50 [35]: 9.3 µM | GI50 [36]: 10.8 µM | GI50 [37]: 4.7 µM | GI50 [38]: 8.8 µM | IC50 [39]: 5 µM | GI50 [40]: 15.9 µM | GI50 [41]: 9.3 µM | GI50 [42]: 7 µM | GI50 [43]: 6.9 µM | GI50 [44]: 16.3 µM | GI50 [45]: 10.6 µM | GI50 [46]: 17.1 µM | GI50 [47]: 10.7 µM | GI50 [48]: 6.1 µM | GI50 [49]: 19.3 µM

N#C/C(=C\N1CCNC1=S)C(N)=O
Activity [1]: inactive

CC(=O)/C(=C/N1CCNC1=S)C(=O)c1ccccc1
Activity [1]: inactive
